Source: PubChem BioAssay
Sampled rows, rich in hits. Any-hit rate of the full collection: about 2.6%.
SIAE primary = inhibitors of human sialic acid acetylesterase SIAE; SIAE FP-Rh probe binding, fluorescence polarization; inhibition, % at 9.66 µM; 370,000 tested, 0.69% active; AID 1053197;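 active = inhibition above a cutoff: mean of compounds within the control limits plus 3 SD of those, cut at about 17% in these data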;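 note: 0% = plate median of compound wells and 100% = probe without SIAE protein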
mABHD4 FP = ABHD4 (mouse) inhibition, primary FP screen; Q8VD66; purified mABHD4, FP-Rh probe fluorescence polarization; inhibition, % at 8.92 µM; 370,000 tested, 0.54% active; AID 720543;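 active = inhibition exceeding the mean over every tested compound plus 3 SD, cut at about 30% in these data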;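 note: 0% = plate median of compound wells and 100% = S159A mutant with DMSO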
Target sequence (Q8VD66 whole entry, looked up): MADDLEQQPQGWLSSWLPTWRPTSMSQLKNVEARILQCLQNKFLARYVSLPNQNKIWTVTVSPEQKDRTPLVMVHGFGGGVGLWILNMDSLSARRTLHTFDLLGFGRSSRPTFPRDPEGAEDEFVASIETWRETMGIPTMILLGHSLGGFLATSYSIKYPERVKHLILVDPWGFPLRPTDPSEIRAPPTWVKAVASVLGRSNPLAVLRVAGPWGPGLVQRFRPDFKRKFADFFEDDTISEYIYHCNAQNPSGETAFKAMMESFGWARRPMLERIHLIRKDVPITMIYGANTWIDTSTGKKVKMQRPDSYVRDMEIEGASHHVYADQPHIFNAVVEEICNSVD
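Material: mouse ABHD4 enzyme, wild type; Benchmarks: S159A mutant high control, sample median low control; Buffer or medium: HEPES pH 7.0, NaCl, Pluronic buffer; Signal: fluorescence polarization; Read-out: percent inhibition of probe binding, normalized to plate controls; Timing: pre-incubation 45 min, probe exposure 60 min, at 25 °C; Dosing: 8.92 µM, single dose.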
HTRA1 inhibitor = HTRA1 (human) protease inhibition. Q92743. recombinant HTRA1, FP-rhodamine activity-based probe, fluorescence polarization. inhibition, % at 5.96 µM. 340,000 tested, 0.5% active. AID 504803; in the data active = inhibition above about 36%;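 note: 0% = enzyme with DMSO and 100% = wells lacking enzyme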
PRMT1 inh = PRMT1 (human) inhibition, primary screen. Q99873. recombinant PRMT1, activity-based probe fluorescence polarization. inhibition, % at 2.79 µM. 370,000 tested, 1.3% active. AID 652257;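 active = inhibition above about 21% made by adding two undisclosed values, limit read from the data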
TCR-CD3 inh = human TCR-CD3 binding inhibition. TAMRA-labeled TCR probe fluorescence, biochemical. inhibition, % at 9.4 µM. 360,000 tested, 0.37% active; in the data active = inhibition above about 19%;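 note: recombinant mutant TCR 2C K166C tagged with TAMRA read by polarization; 0% = receptor in buffer alone and 100% = receptor with positive control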
PRMT1 confirm = PRMT1 (human) inhibition, FP confirmation; 3,300 tested, 42% active; inhibition, % at 2.79 µM; recombinant His-PRMT1, activity-based probe fluorescence polarization; AID 687036; shares compounds with PRMT1 inh;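 active = mean inhibition across replicates above the hit cutoff derived for the earlier primary screen, cut at about 22% in these data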
The depositor's hits bear a star; x = not tested or not shown; ! = not confirmed by another sample.

SMILES	SIAE primary	mABHD4 FP	HTRA1 inhibitor	PRMT1 inh	TCR-CD3 inh	PRMT1 confirm
Cc1ccc(-c2csc(NC(=O)Cc3ccc(F)cc3)n2)o1	-2	-8	-11	41*	-1	43*
O=C1N=C(N2C=CC(=C3C=CNC=C3)C=C2)/C(=C/N=NC(=O)c2ccccc2O)S1	13	19	24	39*	18	23*
N#CCc1c(C#N)c(N)nc(N2CCN(C=O)CC2)c1C#N	-3	4	8	35*	3	-3
CC1CCN(c2nc(-c3ccco3)c3c(c2C#N)CC(C)(C)OC3)CC1	4	17	-5	28*	-4	24*
O=C(O)c1cc(S(=O)(=O)N2CCCCC2)ccc1N1CCCC1	15	0	8	1	-2	x
O=C1CC(NCCc2ccccc2)C(=O)N1CCc1ccccc1 (stereo unspecified)	1	0	11	38*	1	0
COc1ccccc1N1CCN(C2CC(=O)N(c3cccc(Cl)c3)C2=O)CC1 (stereo unspecified)	-2	-3	8	9	9	x
O=C(/C=C/c1ccc(Br)cc1)c1ccco1	3	-5	-10	5	3	x
CC(=O)NC1=C(NC2CCS(=O)(=O)C2)C(=O)c2ccccc2C1=O (stereo unspecified)	1	4	2	44*	2	67*
O=C(Nc1ccc(S(=O)(=O)NC2=NCCCCC2)cc1)c1ccc([N+](=O)[O-])s1	8	16	1	5	-8	x
Cc1ccc(/C=C2/NC(=O)N(c3ccccc3)C2=O)o1	2	8	2	60*	2	30*
COCCN(CCOC)Cc1c(O)ccc2c1O/C(=C\c1ccco1)C2=O	5	22	10	31*	-1	27*
O=C(CSc1nccc(=O)[nH]1)Nc1cccc(S(=O)(=O)N2CCOCC2)c1	-7	-5	1	45*	-2	32*
Cc1ccc(Cn2ccsc2=NC(=O)CCl)cc1	-4	6	4	2	11	x
O=c1cc(-c2ccc(O)cc2)oc2cc(O)cc(O)c12	-7	-25	-9	4	2	x
O=C(CC(SCCO)c1ccc2c(c1)OCO2)c1ccco1 (stereo unspecified)	-3	7	-1	39*	4	44*
CCCCN1CC(=O)N2[C@H]3c4cc(Br)ccc4OC[C@@H]3[C@H](C(=O)OCC)[C@]2(C)C1=O	-1	8	1	1	-2	x
O=C(CN1C(=O)/C(=C/c2ccco2)SC1=S)Nc1ccc(O)c(C(=O)O)c1	-8	-29	3	50*	-1	31*
COc1ccccc1N1CCN(C(=O)c2cccc(S(=O)(=O)N3c4ccccc4CC3C)c2)CC1 (stereo unspecified)	-2	-8	-4	-1	-7	x
O=C(c1cccc([N+](=O)[O-])c1)c1ccccn1	4	-1	0	-3	8	x
Cc1cc(C)c(C(=O)C(C)OC(=O)Cn2cnc3c2c(=O)n(C)c(=O)n3C)cc1C (stereo unspecified)	0	-6	0	5	-8	x
CCN(Cc1ccccc1)c1ccc(/C=C(\C#N)c2ccccn2)cc1	1	8	-5	57*	7	-1
COc1ccc(CCNC(=O)c2ccc(-c3ccc([N+](=O)[O-])cc3Cl)o2)cc1	1	-1	-29	28*	3	1
O=C1N/C(=C/c2ccc(N3CCOCC3)o2)C(=O)N1c1cccc(Cl)c1	2	-15	-2	30*	-2	-7
Oc1csc(Cc2nc(-c3ccc(Br)cc3)cs2)n1	-5	24	5	1	7	x
Cc1cccc(C)c1NC(=S)NC(C)(C)CO	4	-2	6	-1	2	x
Cc1ccsc1/C=C1\Oc2cc(O)ccc2C1=O	0	-15	3	40*	-6	30*
Cc1cc(Cl)ccc1N=c1ssnc1Cl	-6	-13	3	44*	-2	94*
